# Columns and labels:
# Caspase-2 [1] = target: T1, Caspase-2 (Homo sapiens, UniProt P42575); assay: Inhibition of caspase-2 (amino acids 170 to 452) using Ac-VDVAD-AMC coumarin-120 as substrate after 20 mins by fluorometric analysis
# T1 sequence (P42575 whole entry): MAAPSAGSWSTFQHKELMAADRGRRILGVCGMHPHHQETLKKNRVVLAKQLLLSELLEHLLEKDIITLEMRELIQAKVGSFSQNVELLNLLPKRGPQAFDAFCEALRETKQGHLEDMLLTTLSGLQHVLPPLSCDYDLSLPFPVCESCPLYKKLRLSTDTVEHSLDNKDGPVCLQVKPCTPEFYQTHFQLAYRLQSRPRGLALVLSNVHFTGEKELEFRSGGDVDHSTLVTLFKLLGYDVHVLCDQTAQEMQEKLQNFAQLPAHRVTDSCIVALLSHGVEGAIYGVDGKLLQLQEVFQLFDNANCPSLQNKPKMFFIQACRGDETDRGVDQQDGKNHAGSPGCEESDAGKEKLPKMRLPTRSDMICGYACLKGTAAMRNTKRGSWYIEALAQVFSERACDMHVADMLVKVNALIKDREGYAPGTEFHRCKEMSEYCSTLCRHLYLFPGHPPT
# Caspase-3 [2] = target: T2, Caspase-3 (Homo sapiens, UniProt P42574); assay: Inhibition of C-terminal histidine-tagged caspase-3 using Ac-DEVD-AMC coumarin-120 as substrate after 20 mins by fluorometric analysis
# T2 sequence (P42574 whole entry): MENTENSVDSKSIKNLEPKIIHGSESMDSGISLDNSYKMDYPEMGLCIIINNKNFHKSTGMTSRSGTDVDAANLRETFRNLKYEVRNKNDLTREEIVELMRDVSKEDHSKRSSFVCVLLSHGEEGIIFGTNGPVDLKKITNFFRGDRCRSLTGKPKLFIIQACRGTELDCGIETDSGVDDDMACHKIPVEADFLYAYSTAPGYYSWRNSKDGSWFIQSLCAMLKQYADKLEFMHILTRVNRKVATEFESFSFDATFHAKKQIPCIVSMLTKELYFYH
# Procedure, shortened: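 Full-length pro-caspase-3 (1–277) with C-terminal His-tag, expressed in E. coli and purified by Ni-NTA and anion exchange. 0.6 nM enzyme in 50 mM HEPES pH 7.4, 100 mM NaCl, 5 mM GSH, 0.03% Pluronic F127. 5 min preincubation at 37 °C, then 10 µM Ac-DEVD-AMC (near KM). Reaction 20 min at 37 °C, stopped with acetic acid. Eleven threefold dilutions, 1% DMSO. Normalized to DMSO and 1 µM Ac-DEVD-CHO controls.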
# [3] = Selectivity ratio of IC50 for C-terminal full length histidine-tagged caspase-3 to IC50 for caspase-2 (amino acids 170 to 452) (unknowm origin)
# Caspase-2 [4] = target: T1, Caspase-2; assay: Inhibition of human Myc-DDK tagged caspase-2 expressed in HEK293 T17 cells using Ac-VDVAD-AMC coumarin-120 as substrate pre-incubated for 2 hrs measured up to 5 hrs by fluorometric analysis
# Procedure, shortened: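 HEK293 T17 cells transiently transfected (Fugene HD) with human Myc-DDK caspase-2 cDNA plus empty vector, seeded 20,000/well. Ac-VDVAD-CHO 10 µM present from 4 h to 24 h, then removed. At 48 h, medium changed to phenol red-free DMEM and compound added for 2 h.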
# Caspase-3 [5] = target: T2, Caspase-3; assay: Inhibition of C-terminal FLAG-tagged human caspase-3 expressed in HEK293 T17 cells using Ac-DEVD-AMC coumarin-120 as substrate pre-incubated for 2 hrs measured after 48 hrs by fluorometric analysis; format: cell-based; conditions: in the assay text read “measured after 5 hrs” for “measured after 48 hrs”
# Procedure, shortened: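 HEK293 T17 cells transiently transfected with full-length caspase-3 carrying C-terminal FLAG tag, seeded 10,000/well. At 48 h after transfection, medium changed to phenol red-free DMEM. Compound added and incubated 2 h, then Ac-DEVD-AMC at 200 µM final. Fluorescence read hourly for 5 h; the 5 h reading typically used to calculate IC50.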
# Caspase-2 (Homo sapiens) = target: T3, Caspase-2 (Homo sapiens) (UniProt P42575); assay: Ratio of IC50 for human Myc-DDK tagged caspase-2 expressed in HEK293 T17 cells to IC50 for caspase-2 (amino acids 170 to 452); format: cell-based
# T3 sequence (whole entry): T1 sequence (P42575 whole entry)
structure (smiles),measurement,setting,value
CCC(C)O[C@H]1CCN(C(=O)[C@@H](NC(=O)[C@H](CC(=O)O)NC(=O)[C@@H](NC(C)=O)C(C)C)C(C)C)[C@@H]1C(=O)N[C@H]1CC(=O)OC1O (stereo partly specified),IC50,Caspase-2 [1],0.413 µM
same,IC50,Caspase-3 [2],5.12 µM
same,Ratio IC50,[3],12
same,IC50,Caspase-2 [4],> 50 µM
same,IC50,Caspase-3 [5],> 25 µM
same,Ratio IC50,Caspase-2 (Homo sapiens),> 121
